The results in this text go back to ChEMBL document CHEMBL2311380, “The first total synthesis and biological evaluation of marine natural products ma'edamines A and B” (Bioorg Med Chem Lett, 2013).

Calls of active or inactive are those of the source. No cut-off for these calls is given here.

As a reminder, the IC50 is the point on the concentration scale where inhibition reaches its midpoint.

One test deals with THP-1. In words: Cytotoxicity against human acute monocytic leukemia cell line THP1 assessed as inhibition of cell viability measured after 24 hrs by MTT assay. Type of test: functional, cell-based. To be noted: THP-1, 24 h. The procedure, abridged: (§1)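 Exponentially growing cells exposed to compound, then allowed to proliferate for two to three population doubling times; surviving cells quantified by MTT reduction by mitochondrial dehydrogenase to formazan, dissolved in DMSO and read at 570 nm.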
On the technique in general: Tetrazolium assays rely on reduction of a dye to a coloured formazan, in cell work by metabolically active cells.

Test [1] concerns A549. In words: Cytotoxicity against human lung adenocarcinoma cell line A549 assessed as inhibition of cell viability measured after 24 hrs by MTT assay. Type of test: functional, cell-based. To be noted: A549, 24 h. The procedure, abridged: as §1
Test [2] concerns A549. In words: Cytotoxicity against human […] assessed as cell death measured at 7 ug/mL after 24 hrs by MTT assay. Type of test: functional. The essentials: (§2)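 Cells in exponential growth exposed to compound, then left to proliferate for two to three population doubling times so viable, proliferating cells are told apart from non-proliferating ones. Surviving cells estimated by MTT reduction to formazan by mitochondrial dehydrogenase; formazan dissolved in DMSO and read at 570 nm.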

The subject of test [3] is MCF7. In words: Cytotoxicity against human colon cancer line MCF7 assessed as cell death measured at 10 ug/mL after 24 hrs by MTT assay. It is filed as functional. The procedure, abridged: as §2
Test [4] deals with COLO 205. In words: Cytotoxicity against human colon cancer line COLO205 assessed as inhibition of cell viability measured after 24 hrs by MTT assay. Type of test: functional, cell-based. To be noted: COLO 205, 24 h. The procedure, abridged:
as §1

Test [5] relates to A549. In words: Cytotoxicity against human […] assessed as cell death measured at 10 ug/mL after 24 hrs by MTT assay. Type of test: functional. The essentials:
as §2

Test [6] relates to COLO 205. In words: Cytotoxicity against human colon cancer line COLO205 assessed as cell death measured at 7 ug/mL after 24 hrs by MTT assay. Type of test: functional. The procedure, abridged:
as §2

Test [7] concerns MCF7. In words: Cytotoxicity against human colon cancer line MCF7 assessed as cell death measured at 5 ug/mL after 24 hrs by MTT assay. Type of test: functional. The essentials:
as §2

Test [8] relates to COLO 205. In words: Cytotoxicity against human colon cancer line COLO205 assessed as cell death measured at 1 ug/mL after 24 hrs by MTT assay. Type of test: functional. The essentials:
as §2

The test system of test [9] is A549. In words: Cytotoxicity against human […] assessed as cell death measured at 2 ug/mL after 24 hrs by MTT assay. Type of test: functional. The procedure, abridged: as §2
For test [10], the system named is A549. In words: Cytotoxicity against human […] assessed as cell death measured at 1 ug/mL after 24 hrs by MTT assay. Type of test: functional. The essentials:
as §2

Test [11] concerns MCF7. In words: Cytotoxicity against human colon cancer line MCF7 assessed as cell death measured at 7 ug/mL after 24 hrs by MTT assay. Type of test: functional. The essentials:
as §2

The subject of test [12] is COLO 205. In words: Cytotoxicity against human colon cancer line COLO205 assessed as cell death measured at 5 ug/mL after 24 hrs by MTT assay. Type of test: functional. The essentials:
as §2

Test [13] relates to MCF7. In words: Cytotoxicity against human breast cancer cell line MCF7 assessed as inhibition of cell viability […] by MTT assay. It is filed as functional, cell-based.
The subject of test [14] is MCF7. In words: Cytotoxicity against human colon cancer line MCF7 assessed as cell death measured at 1 ug/mL after 24 hrs by MTT assay. Type of test: functional. The procedure, abridged: as §2
Test [15] deals with COLO 205. In words: Cytotoxicity against human colon cancer line COLO205 assessed as cell death measured at 2 ug/mL after 24 hrs by MTT assay. Type of test: functional. The procedure, abridged: as §2
For test [16], the system named is COLO 205. In words: Cytotoxicity against human colon cancer line COLO205 assessed as cell death measured at 10 ug/mL after 24 hrs by MTT assay. It is filed as functional. The procedure, abridged:
as §2

Test [17] deals with MCF7. In words: Cytotoxicity against human colon cancer line MCF7 assessed as cell death measured at 2 ug/mL after 24 hrs by MTT assay. It is filed as functional. The procedure, abridged: as §2
Test [18] has as its system A549. In words: Cytotoxicity against human […] assessed as cell death measured at 5 ug/mL after 24 hrs by MTT assay. Type of test: functional. The essentials:
as §2

For the next test, the system named is B16-F10. In words: Cytotoxicity against mouse melanoma cell line B16F10 assessed as inhibition of cell viability measured after 24 hrs by MTT assay. Type of test: functional, cell-based. To be noted: B16-F10, 24 h. The procedure, abridged:
as §1

Another test relates to HepG2. In words: Cytotoxicity against human liver hepatocellular carcinoma cell line HepG2 assessed as inhibition of cell viability measured after 24 hrs by MTT assay. Type of test: functional, cell-based. To be noted: HepG2, 24 h. The essentials: as §1
Test [19] has as its system MCF7. In words: Cytotoxicity against human breast cancer cell line MCF7 assessed as cell survival measured after 24 hrs by MTT assay relative to control. Type of test: functional. The essentials:
as §2

Test [20] has as its system MCF7. In words: Induction of apoptosis in human MCF7 cells assessed as DNA laddering at IC50 concentration measured after 24 hrs by DNA laddering assay relative to control. Type of test: functional, cell-based. The procedure, abridged: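 DNA from treated and untreated cells run on a gel and examined for fragmentation (laddering).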
Test [21] concerns MCF7. In words: Induction of apoptosis in human MCF7 cells assessed as double-strand DNA break at IC50 concentration measured after 24 hrs by comet assay relative to control. It is filed as functional, cell-based. The essentials: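 Treated cells embedded in low melting agarose on a microscope slide, lysed at alkaline pH, electrophoresed at high pH, then examined for comet tails as a sign of double-strand DNA breaks, with untreated cells as control.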

As to `COc1ccc(Cc2nc(-c3cc(Br)c(O)c(Br)c3)cnc2Cl)cc1Br`, the IC50 was found to be 108 µM in the test on THP-1 and 41.2 µM in the test on A549 [1].

For `COc1ccc(Cc2nc(-c3cc(Br)c(OCCCN(C)C)c(Br)c3)cnc2Cl)cc1Br`, the values for the IC50 in the test on THP-1 and in the test on A549 [1] were 87.3 µM and 14.4 µM, respectively.

Regarding `COc1ccc(Cc2nc(-c3cc(Br)c(O)c(Br)c3)c[nH]c2=O)cc1Br`, the figures for the IC50 in the test with THP-1 and in the test on A549 [1] were 125 µM and 52 µM, respectively.

Consider `CNCCCOc1c(Br)cc(-c2cnc(Cl)c(Cc3ccc(OC)c(Br)c3)n2)cc1Br`, for which the IC50 with THP-1 stood at 133 µM; in the test on A549 [1], 25.3 µM.

For `COc1cc([C@@H]2c3cc4c(cc3[C@@H](O[C@@H]3O[C@@H]5CO[C@@H](C)O[C@H]5[C@H](O)[C@H]3O)[C@H]3COC(=O)[C@H]23)OCO4)cc(OC)c1O` [ETOPOSIDE], the Activity turned out to be 100% in the test with A549 [2]; 51% in the test with MCF7 [3]; 100% in the test with A549 [5]; 100% in the test with COLO 205 [6]; 23.9% in the test on MCF7 [7]; 17.8% with COLO 205 [8]. Also, the Activity in the test on A549 [9] worked out at 93.4%; in the test on A549 [10], 47.9%; with MCF7 [11] it was 33.7%; in the test with COLO 205 [12], 78.7%; with MCF7 [14], 4.3%; with COLO 205 [15] it was 39.2%. Moreover, the Activity in the test on COLO 205 [16] is 100%; with MCF7 [17] it was 8.9%; in the test with A549 [18], 100%. In addition, the IC50 in the test on COLO 205 [4] was 5.3 µM; in the test on MCF7 [13], 16.3 µM.

As to `COc1ccc(Cc2nc(-c3cc(Br)c(OCCCN(C)C)c(Br)c3)c[nH]c2=O)cc1Br` [Ma'edamine A], the IC50 stood at 16.7 µM in the test with B16-F10; 29.6 µM with HepG2; 7.9 µM in the test on COLO 205 [4]; 6.9 µM in the test with MCF7 [13]; 46.2 µM with THP-1; 12.2 µM in the test on A549 [1]. Also, the Survival with MCF7 [19] is 47.7%. For the same molecule, the result with MCF7 [20] and with MCF7 [21] was Active.

Turning to `CNCCCOc1c(Br)cc(-c2c[nH]c(=O)c(Cc3ccc(OC)c(Br)c3)n2)cc1Br` [Ma'edamine B], the IC50 in the test on B16-F10 amounted to 53.3 µM; in the test with HepG2, 42.8 µM; in the test with COLO 205 [4] it was 10.3 µM; with MCF7 [13], 10.9 µM; with THP-1, 90.7 µM; in the test on A549 [1] it was 15.4 µM. Also, the Survival in the test on MCF7 [19] is 49.256%. The outcome in the test with MCF7 [20] and in the test with MCF7 [21] was Active.
